Tests used:
[1] = target: Ornithine decarboxylase (Mus musculus) (UniProt P00860); test: Compound was evaluated for the ability to inhibit the phorbol ester induced increase of mouse epidermal ornithine decarboxylase (ODC) activity by 50% when administered topically using ODC assay.
HL-60 = test: Compound was evaluated for the retinoid-induced differentiation of the human myeloid leukemia cell line HL-60 using trans-retinoic acid as the standard.; type: functional; conditions: read-out: ED50 (the source's name)
[2] = target: T1, Ornithine decarboxylase (Mus musculus) (UniProt P00860); test: Compound was evaluated for the ability to inhibit the phorbol ester induced increase of mouse epidermal ornithine decarboxylase (ODC) activity by 50% when administered topically using ODC assay.; type: functional
T1 sequence (whole entry): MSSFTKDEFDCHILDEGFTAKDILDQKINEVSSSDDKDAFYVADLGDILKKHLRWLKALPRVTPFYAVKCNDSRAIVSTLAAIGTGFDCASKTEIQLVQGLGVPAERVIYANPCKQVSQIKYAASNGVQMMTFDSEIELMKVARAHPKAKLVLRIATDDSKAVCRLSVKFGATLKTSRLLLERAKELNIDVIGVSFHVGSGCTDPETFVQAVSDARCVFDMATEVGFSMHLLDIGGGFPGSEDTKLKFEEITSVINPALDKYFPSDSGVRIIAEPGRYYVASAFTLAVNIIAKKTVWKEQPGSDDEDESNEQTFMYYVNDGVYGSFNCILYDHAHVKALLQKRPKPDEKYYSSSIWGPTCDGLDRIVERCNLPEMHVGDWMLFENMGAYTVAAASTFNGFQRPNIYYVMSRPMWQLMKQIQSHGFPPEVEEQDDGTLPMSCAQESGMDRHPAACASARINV
Method in brief: (§1)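 Retinoids applied topically to mouse skin at 0.1, 1.0, 5.0, 10 and 50 nmol, 1 h before 10 nmol TPA. Epidermal ODC activity measured 4.5 h after TPA as nmol CO2/30 min per mg protein. ID50 (dose giving 50% inhibition of TPA-induced ODC) read from dose-response curves; three experiments, results normalized.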

[3] = target: T1, Ornithine decarboxylase (Mus musculus); test: Compound was evaluated for the ability to inhibit the phorbol ester induced increase of mouse epidermal ornithine decarboxylase; type: functional
Method in brief: as §1

[4] = target: T1, Ornithine decarboxylase (Mus musculus); test: Compound was evaluated for the percentage inhibition of test retinoid as compared to the control by ODCassay; type: functional; conditions: concentration not given here
Method in brief: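 Single topical retinoid dose of 34 nmol given 1 h before 10 nmol TPA on mouse skin. Epidermal ODC assayed 4.5 h after TPA as nmol CO2/30 min per mg protein. Three groups of two mice each. % inhibition = [(ODC with TPA) − (ODC with TPA + retinoid)]/(ODC with TPA) × 100.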

Compound | EC50 (HL-60) [nM] | ID50 [2] [nM] | other results
COC(=O)c1ccc(/C=C(\C)c2ccc3c(c2)C(C)(C)CC(C)(C)S3)cc1 | – | – | ID50 [1]: 0.3 nM
CC1=C(/C=C/C(C)=C/C=C/C(C)=C/C(=O)O)C(C)(C)CCC1 [TRETINOIN] | 50 | 0.12 | –
CC(/C=C/C=C(\C)c1ccc2c(c1)C(C)(C)CCS2)=C\C(=O)O | 500 | 3.3 | –
CCCCCCCCCCCCCC(=O)OCC1(C)[C@H]2[C@@H]3C=C(CO)C[C@]4(O)C(=O)C(C)=C[C@H]4[C@@]3(O)[C@H](C)[C@@H](O)[C@]21OC(C)=O.COC(=O)c1ccc(/C=C(\C)c2ccc3c(c2)C(C)(C)CS3)cc1 (some centres undefined) | – | – | ID50 [3]: 1.2 nM; inhibition [4]: 94%
C/C(=C\c1ccc(C(=O)O)cc1)c1ccc2c(c1)C(C)(C)CS2.CCCCCCCCCCCCCC(=O)OCC1(C)[C@H]2[C@@H]3C=C(CO)C[C@]4(O)C(=O)C(C)=C[C@H]4[C@@]3(O)[C@H](C)[C@@H](O)[C@]21OC(C)=O (some centres undefined) | – | – | ID50 [3]: 22 nM; inhibition [4]: 91%
C/C(=C\C=C\[C@H]1C[C@@H]1C(=O)O)c1ccc2c(c1)C(C)(C)CCS2 | > 1000 | 35 | –
CC1=C(/C=C/C(C)=C/C=C/C(C)=C\C(=O)O)C(C)(C)CCC1 [ISOTRETINOIN] | 100 | – | –
CC(/C=C/C=C(\C)c1ccc2c(c1)C(C)(C)CC(C)(C)S2)=C\C(=O)O | > 1000 | 3.7 | –

Second part, led by results:

EC50 (HL-60) [nM] | ID50 [2] [nM] | Compound | other results
> 1000 | 35 | CC1(C)CCSc2ccc(/C(=C/c3ccc(C(=O)O)cc3)C(F)(F)F)cc21 | –
– | > 50 | CC1(C)CC(C)(C)c2cc(/C(=C/c3ccc(C(=O)O)cc3)C(F)(F)F)ccc2S1 | –
– | > 50 | COC(=O)c1ccc(/C=C(/c2ccc3c(c2)C(C)(C)CC(C)(C)S3)C(F)(F)F)cc1 | –
> 1000 | 0.31 | C/C(=C\c1ccc(C(=O)O)cc1)c1ccc2c(c1)C(C)(C)CC(C)(C)S2 | –
– | > 50 | COC(=O)c1ccc(/C=C(/c2ccc3c(c2)C(C)(C)CCS3)C(F)(F)F)cc1 | –
> 1000 | > 50 | CC1(C)CCOc2ccc(/C(=C/c3ccc(C(=O)O)cc3)C(F)(F)F)cc21 | –
– | > 50 | COC(=O)c1ccc(/C=C(/c2ccc3c(c2)C(C)(C)CCO3)C(F)(F)F)cc1 | –

Reference: ChEMBL document CHEMBL1125746, “Novel heteroarotinoids: synthesis and biological activity” (1991)
